From PubChem
ABHD5-PLIN5 inh – blocks binding of human ABHD5 to perilipin-5; Q00G26+Q8WTS1; Split G. princeps luciferase complementation, luminescence, 4 h; inhibition, % at 4 µM; hit rate 0.78% among 360,000; AID 602281;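 active = inhibition above the mean inhibition across every tested compound plus 3 SD, cut at about 22% in these data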
MBD2 inh – blocks human MBD2 binding to methylated DNA | TR-FRET, MBD2 binding to methylated oligonucleotide | inhibition, % at 4.4 µM | hit rate 0.31% among 370,000 | AID 686964; in the data active = inhibition above about 13%
Target sequence (Q9UBB5 whole entry, looked up): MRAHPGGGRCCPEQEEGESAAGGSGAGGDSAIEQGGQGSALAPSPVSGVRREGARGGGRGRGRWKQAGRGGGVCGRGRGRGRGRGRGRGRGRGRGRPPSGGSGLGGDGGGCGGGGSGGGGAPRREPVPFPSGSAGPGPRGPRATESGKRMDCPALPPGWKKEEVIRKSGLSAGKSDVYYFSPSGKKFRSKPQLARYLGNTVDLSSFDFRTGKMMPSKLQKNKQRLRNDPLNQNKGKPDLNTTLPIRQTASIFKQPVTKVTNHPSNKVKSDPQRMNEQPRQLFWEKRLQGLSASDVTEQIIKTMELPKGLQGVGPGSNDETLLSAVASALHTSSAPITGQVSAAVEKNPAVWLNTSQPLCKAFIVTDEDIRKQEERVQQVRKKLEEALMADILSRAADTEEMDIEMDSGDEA
RBBP9 inh – blocks human serine hydrolase RBBP9. recombinant RBBP9, FP-Rh probe fluorescence polarization. inhibition, % at 7.94 µM. hit rate 0.2% among 220,000. AID 1515;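 active = inhibition above the campaign mean of all tested compounds plus 3 SD, cut at about 14% in these data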
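Assay system: recombinant human RBBP9; Reagent: Serine-hydrolase probe FP-Rh, 375 nM pre-mixing; Doses: 7.94 µM single dose, 0.794% DMSO; Incubation: 30 min then 45 min, 25 °C; Detection: fluorescence polarization (mP), excitation 525 nm, emission 598 nm; Evaluation: percent inhibition from mP, scaled between DMSO and no-protein wells.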
PRMT1 inh – PRMT1 (human) inhibition, primary screen; recombinant PRMT1, activity-based probe fluorescence polarization; inhibition, % at 2.79 µM; AID 652257; Q99873; hit rate 1.3% among 370,000;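 active = inhibition above about 21% made by adding two undisclosed values, limit read from the data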
LEDGF integ inh – blocks HIV-1 LEDGF/p75-dependent DNA integration; TR-FRET IN-LEDGF/p75 DNA integration, Eu/Cy5; inhibition, % at 3.7 µM; hit rate 0.64% among 370,000; AID 743269;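 active = inhibition above the screen-wide mean plus 3 SD, cut at about 13% in these data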;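 note: signal is the Cy5 over europium emission ratio at 671 and 618 nm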
UHRF1 MBD2 ctr – UHRF1 methyl-DNA binding inhibition | Q96T88 | hit rate 0.75% among 370,000 | inhibition, % at 4.4 µM | UHRF1 binding to methylated oligo, TR-FRET; in the data active = inhibition above about 21%;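 note: UHRF1 SRA domain binding a hemimethylated CpG hairpin DNA probe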
Of the large screens only hits and unclear results are named; the others gave an inactive call. A selection: hits, their analogues and other compounds. The true share with any hit is near 3.1%.

CSC(=NCc1ccc(F)cc1)NS(=O)(=O)c1cccs1	UHRF1 MBD2 ctr 41.3
O=C(O)c1ccccc1C1Nc2ccccc2C(=O)N1CCCN1CCOCC1 (configuration not stated)	UHRF1 MBD2 ctr 40
CCOc1cc(C)c(S(=O)(=O)Nc2ccc(Cl)cn2)cc1C	none
Cc1ccc(-n2c(SCC(=O)Nc3ccc(S(=O)(=O)Nc4nccs4)cc3)nnc2-c2cccs2)cc1	none (no result: ABHD5-PLIN5 inh, RBBP9 inh)
O=C(c1ccccc1)N1CCC(=O)N1c1ccccc1	UHRF1 MBD2 ctr 37.2
O=S(=O)(c1ccc(N2CCOCC2)c(Cl)c1)N1CCOCC1	none (no result: RBBP9 inh)
COc1cccc(N2CC(O)=C(c3nc4ccccc4s3)C2=N)c1	UHRF1 MBD2 ctr 22.8
O=C(O)c1cccc(N/N=C/c2cccc3ccccc23)c1	UHRF1 MBD2 ctr 42 (no result: RBBP9 inh)
COc1ccc(F)cc1-c1cc(C(C)=O)c2n(c1=O)CCC2	none (no result: ABHD5-PLIN5 inh, RBBP9 inh)
C[C@@H]1OC(C2CCCCC2)N(C)[C@H]2C[C@H]3c4[nH]c5cccc(-c6cccc(F)c6)c5c4CCN3C(=O)[C@@H]12 (some centres not stated)	none (no result: ABHD5-PLIN5 inh, RBBP9 inh)
FC(F)(F)c1ccccc1Cc1c(-c2cccc(Cl)c2)nc2ccc(Br)cn12	none (no result: RBBP9 inh)
CCn1c(COc2ccccc2)nnc1SCC(=O)Nc1ccc(Oc2ccccc2)cc1	none (no result: ABHD5-PLIN5 inh, RBBP9 inh)
Cc1ccc(CNc2ccc(N3CCOCC3)cc2)s1	none
COc1ccc(C2C3=C(N=C4SCC(=O)N42)c2ccccc2CC3)cc1 (configuration not stated)	PRMT1 inh 24
COC(=O)c1cc(-c2cccc3c2sc2ccccc23)c(=O)n2c1CCC2	none (no result: ABHD5-PLIN5 inh, RBBP9 inh)
COC(=O)C1CN(CCc2ccccc2)CCS(=O)(=O)N1Cc1ccc(C(F)(F)F)cc1 (configuration not stated)	none (no result: ABHD5-PLIN5 inh, RBBP9 inh)
COc1cccc2c1C(=O)c1c(O)c3c(c(O)c1C2=O)C[C@@](O)(C(=O)CO)C[C@@H]3O[C@H]1C[C@H](N)[C@@H](O)[C@H](C)O1	none (no result: MBD2 inh, RBBP9 inh, PRMT1 inh, LEDGF integ inh, UHRF1 MBD2 ctr)
CC(C)(C)NC(=S)N/N=C/c1c(Cl)cccc1Cl	UHRF1 MBD2 ctr 36
COC1=CC(=Cc2c(N)n3nc(CC(=O)N4CCCCC4)sc3nc2=O)C=C(OC)C1=O	UHRF1 MBD2 ctr 32 (no result: RBBP9 inh)
CCc1cccc(C)c1NC(=O)COC(=O)CNS(=O)(=O)/C=C/c1ccccc1	none
CC(C)c1ccc(C(C(C(=O)c2ccccc2)N2CCOCC2)N2CCOCC2)cc1 (configuration not stated)	UHRF1 MBD2 ctr 47 (no result: RBBP9 inh)
O=C(C1CCCN1S(=O)(=O)c1cccc([N+](=O)[O-])c1)N1CCN(c2ccccc2)CC1 (configuration not stated)	none (no result: ABHD5-PLIN5 inh, RBBP9 inh)
Cc1ccccc1C(=O)NN1C(=O)CSC1=S	none
N/C(=N\OC(=O)/C=C/c1ccc(Br)cc1)c1ccccn1	UHRF1 MBD2 ctr 23
O=C(Nc1ccc2c(c1)OCO2)O[C@@H]1CC[C@@]23CCCN2C(=O)CCC[C@H]3C1	none (no result: ABHD5-PLIN5 inh, RBBP9 inh)
Cn1nc(-c2ccccc2)cc1NC(=O)Nc1ccc(C(C)(C)C)cc1	UHRF1 MBD2 ctr 29
O=C(c1ccc2nc(-c3ccco3)c(-c3ccco3)nc2c1)N1CCN(c2ncccn2)CC1	PRMT1 inh 35.3, LEDGF integ inh 34.0
NC1=NC(=O)/C(=C/c2ccc(Cl)cc2Cl)S1	none (no result: RBBP9 inh)
CCOC(=O)C1=C(C(=O)OCC)C2N(Cc3ccc(Br)cc3)c3ccccc3[C@@]23C[C@@H](C(=O)OC)N(S(=O)(=O)c2ccc(Br)cc2)C3=N1 (some centres not stated)	none (no result: ABHD5-PLIN5 inh, RBBP9 inh)
CCNC(=O)N(C)[C@H]1C[C@H]2c3[nH]c4cccc(-c5ccc6c(c5)OCO6)c4c3CCN2C[C@H]1[C@H](C)O	none (no result: ABHD5-PLIN5 inh, RBBP9 inh)
O=C(/C=C/c1ccc2c(c1)OCO2)c1ccc(F)cc1	ABHD5-PLIN5 inh 22
COc1cc(C(=O)c2ccccc2)c(OC)cc1C(=O)Nc1ccc(O)cc1	UHRF1 MBD2 ctr 27
O=C(NC1CCCCN(Cc2cccc(C(F)(F)F)c2)C1=O)c1ccc(-c2ccccc2)cc1 (configuration not stated)	none (no result: ABHD5-PLIN5 inh, RBBP9 inh)
C=C1CC2(OC1=O)c1ccccc1CCc1ccccc12	ABHD5-PLIN5 inh 60 (no result: RBBP9 inh)
CCOC(=O)c1c(/N=C/N(C)C)sc2c1CCC2	UHRF1 MBD2 ctr 95
O=C(CC(SCCO)c1ccc([N+](=O)[O-])cc1)c1ccco1 (configuration not stated)	ABHD5-PLIN5 inh 23 (no result: RBBP9 inh)
CC(C)N1Cc2nnn(Cc3ccc(F)cc3)c2-c2cc(F)ccc2S1(=O)=O	none (no result: ABHD5-PLIN5 inh, RBBP9 inh)
Cc1ccc2c(c1)N(C(=O)CSc1nncn1C)C(C)(C)c1ssc(=S)c1-2	PRMT1 inh 29
Cc1oc2ncnc(N)c2c1C	none
Cc1cccc(CC2CC(=O)N(CCc3ccc4c(c3)OCO4)C2=O)c1 (configuration not stated)	UHRF1 MBD2 ctr 40
